ChEMBL document CHEMBL4513216, “Probing the Open Global Health Chemical Diversity Library for Multistage-Active Starting Points for Next-Generation Antimalarials” (ACS Infect Dis, 2020)

Assay: Toxicity liver stage against HepG2, at 10uM
Assay type: cell-based
Design: test concentration 10 uM, cell line HepG2-A16-CD81EGFP
Settings: human, HepG2-A16-CD81EGFP cells; read-out: INHIBITION
Procedure, shortened: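 Uninfected HepG2-A16-CD81EGFP cells, 3 × 10^3 per well, 1536-well, plated on prespotted compound at 10 μM final, parasite-free screening media added to match infected plates; puromycin 10 μM positive, DMSO 0.5% negative; run in parallel with 48 h PbLuc assay at 37 °C, 5% CO2; viability by CellTiter-Glo luminescence, normalized to controls.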

| SMILES | cytotoxicity at 10 µM |
| --- | --- |
| CN1CCCN(C(=O)c2ccnn2-c2ccc3ccccn23)CC1 | -107% |
| Cc1cnc2n(c1=O)CC(C(=O)Nc1cccc3cccnc13)CS2 (configuration not stated) | -19.6% |
| CN1CCN([C@@H]2CCN(CC3CCOC3)[C@H]2Cc2cnn(C)c2)CC1 (some centres not stated) | 5.25% |
| CCc1ccccc1OCC(=O)N1CCOCC1c1ncon1 (configuration not stated) | -8.93% |
| COc1ccc(C)cc1CN1CCC(c2cc3ncccc3cn2)CC1 | 20.5% |
| O=C(NCc1ccc(Br)cc1F)C1(O)CCSCC1 | 6.4% |
| COc1ccc(C(=O)NC2CC2)c(OC2CCN(CCCSC)CC2)c1 | -1.76% |
| O=C(NCc1ccccc1CN1CCCC1)Nc1cccnc1 | 6.75% |
| N#Cc1ccc(F)c(CNc2ccc(F)cc2OCCO)c1 | -1.98% |
| O=C(Cc1c[nH]c(=O)[nH]c1=O)N1CCC2(CCC(=O)N(C3CC3)C2)CC1 | -44.5% |
| CC(C)(C)c1ncc(C(=O)N2CCC(N3CCSCC3)CC2)c(O)n1 | 0.382% |
| NCc1n[nH]c(-c2cccc(F)c2)n1 | -167% |
| O=C(Cc1ccccc1F)N1CCC[C@@H]1Cn1c(=O)oc2ccccc21 | 2.69% |
| Cc1nc(CC(=O)N2CCC(c3ccn4nccc4n3)CC2)cs1 | -0.956% |
| O=C(NCC1(CO)CC1)c1ccccc1C(F)(F)F | 4% |
| Cc1cc(C(=O)N2CC[C@@H]3CO[C@@H](CN4CCCC4)[C@@H]3C2)no1 | 7.61% |
| CCN(CC)S(=O)(=O)N1CCC(c2nccn2Cc2ccccn2)CC1 | 0.136% |
| CCC(CNC(=O)c1ccccc1Br)N1CCc2ccccc2C1 (configuration not stated) | 16.6% |
| COCC1CN(CC2CC2)Cc2nccn2C1 (configuration not stated) | -76% |
| COc1cccc([C@H]2CN(C(=O)c3noc4c3CCCC4)C[C@@H]2N)c1 | 2.57% |
| c1ccc(CO[C@@H]2CN(Cc3cccnc3)[C@@H]3COC[C@@H]32)nc1 | -98.7% |

| SMILES | cytotoxicity at 10 µM |
| --- | --- |
| Cc1nc(O)cc(CCNC(=O)c2ccc(CN3CCCCC3)cc2)n1 | 8.61% |
| CN(C)c1ccc(C(=O)N2CCCC(n3cccn3)C2)cn1 (configuration not stated) | -11.5% |
| Cc1cnccc1N1CCN(C(=O)C2CC3(CCNCC3)CN2)CC1 (configuration not stated) | -13.7% |
| Cc1ccccc1OC1CCN(C(=O)CNC(=O)N(C)C)CC1 | 9.83% |
| CC(C)(C)c1cc(=O)[nH]c(-c2ccccc2CN2CCCCCC2)n1 | -42% |
| COc1ccccc1COCC(O)CN(C)Cc1cccc(Cl)c1 (configuration not stated) | -1.28% |
| c1ccc(-c2nc3c(c(NCc4nnc5n4CCC5)n2)CCNC3)cc1 | -3.71% |
| Cc1cccc(N2CCN(C(=O)Nc3cnn(CC(N)=O)c3)CC2)c1 | -8.31% |
| COc1ccc2c(c1)CN(c1nc(C)cc(C)n1)CC2 | -0.734% |
| CCOCCC(=O)NC(c1noc(C)n1)c1ccccc1F (configuration not stated) | 0.101% |
| Cc1occc1C(=O)N1CCC2(CCN(Cc3nccs3)C2)CC1 | -12.5% |
| CCCc1cc(C(=O)N(C)Cc2cccc3ncccc23)n(C)n1 | -0.758% |
| CC1CCC(NS(=O)(=O)CC(=O)NCC2CCC2)CC1 (configuration not stated) | -3.17% |
| COc1ccc(CN2C[C@@H]3CN(S(=O)(=O)C4CC4)C[C@@H]3C2=O)cc1 | -4.01% |
| CC(=O)N(C)Cc1cccc(NC(=O)N(C)Cc2nccs2)c1 | -6.77% |
| OCCN1CCN(CC(O)c2cc(Cl)ccc2Cl)CC1 (configuration not stated) | -3.03% |
| COc1cccc(S(=O)(=O)N2CCCCC2CCN2CCOCC2)c1 (configuration not stated) | -5.31% |
| CCn1cnc2c(c(Br)nn2C)c1=O | 4.37% |
| CN(CCO)C[C@@H]1CN(C2CCN(c3ccccc3Cl)CC2)C[C@@H]1CO | -9.22% |
| O=C(c1ccc(F)c(F)c1)N1CCCC(Nc2ccc(F)cc2)C1 (configuration not stated) | -12.1% |
| O=C(c1cccc(NCCO)c1)N1CCOCC1 | -11% |

| SMILES | cytotoxicity at 10 µM |
| --- | --- |
| Cc1cnn(CC2CN(c3ncnc4c3CCC4)CCO2)c1 (configuration not stated) | 56.5% |
| CN(c1ccc(C(=O)NCCCN2CCCCC2)c(Cl)c1)S(C)(=O)=O | -0.313% |
| NC(=O)c1ccc(C2CN(Cc3ccc(F)cc3)CCO2)nc1 (configuration not stated) | 18.6% |
| CCCC(C)N(C)C(=O)c1nc(S(C)(=O)=O)n2ccccc12 (configuration not stated) | -8.16% |
| Cc1cc2c(N)nc(=O)n(CC(=O)Nc3cccc(Cl)c3)c2s1 | -3.14% |
| Cc1oncc1C(=O)N1CCC2(CC1)CC(c1ccccc1)C(=O)N2C (configuration not stated) | -14.5% |
| Cn1c2c(ccc1=O)CC(NC(=O)Cc1ccsc1)CC2 (configuration not stated) | 4.08% |
| CCCN(CCc1cccc(F)c1)c1ccc2nnnn2n1 | 1.44% |
| O=C(Cn1cc(Cl)cn1)N1CCCC(c2cc3ccccc3cn2)C1 (configuration not stated) | -27.3% |
| Cc1nc(CCN)cc(N2CCC(O)(c3ccccc3)C2)n1 (configuration not stated) | 2.03% |
| CN1CCO[C@@H]2CN(S(=O)(=O)c3ccccc3)C[C@@H]2C1 | 0.93% |
| Cc1nc(C)n(CC2CN(CC(=O)NC3CCCC3)CCO2)n1 (configuration not stated) | -4.83% |
| CN1CCN(c2ccccc2NC(=O)NCCc2ccccc2)CC1 | -4.63% |
| CC(C)(C)c1nc(CC(=O)NC2CCN(C3CC3)C2)cs1 (configuration not stated) | -9.25% |
| CS(=O)(=O)NCC1CCCN(c2ccc(C(F)(F)F)cn2)C1 (configuration not stated) | -17.3% |
| CCN(Cc1cccnc1)CC1(C)Cc2c(N)nc(N)nc2O1 (configuration not stated) | 0.705% |
| Cc1cc(C)nc(N2CCC(c3c(C(N)=O)sc4ccccc34)C2)n1 (configuration not stated) | 8.78% |
| CCN1CCC(Cn2ccc3ccc(C(=O)OC)cc3c2=O)C1 (configuration not stated) | -9.09% |
| Cc1nn2cnnc2c(C)c1CCC(=O)Nc1nnc(C(C)C)s1 | -3.25% |
| CC(C)S(=O)(=O)NCC1CCCN(C(=O)c2cccnc2)C1 (configuration not stated) | -7.16% |
| CC(C)(C#N)C(=O)N1CCCC(c2cc(C(F)(F)F)[nH]n2)C1 (configuration not stated) | -5.67% |

| SMILES | cytotoxicity at 10 µM |
| --- | --- |
| Cc1ccc(NC2CCN(C(=O)COC3CCCCC3)CC2)nn1 | 5.94% |
| CCSCc1ccnc(NC(=O)C2CCCO2)c1 (configuration not stated) | 5.39% |
| CCN1CCN(c2ncc(-c3cc(C)no3)c(-c3ccoc3C)n2)CC1 | 1.16% |
| FC(F)COc1ccccc1NCc1nnsc1Cl | -2.63% |
| CCC(=O)N1CCCC(C(=O)N2CCN(c3cnn(C)c(=O)c3)CC2)C1 (configuration not stated) | 3.98% |
| CN1CCC(c2nccnc2Nc2cnccn2)CC1 | -4.27% |
| COc1ccnc(N2CCCN(C(=O)Cc3ccc(C)s3)CC2)n1 | -2.12% |
| COCC(=O)Nc1cnn(COc2ccc(F)cc2Cl)c1 | -4.52% |
| Cc1ccc2c(c1)CCC2NC(=O)N1CCC(C(N)=O)CC1 (configuration not stated) | -4.83% |
| CCc1nc(CN2CCCC(N(C)Cc3cnc(C)cn3)C2)no1 (configuration not stated) | -5.66% |
| O=S(=O)(C1CC1)N1CCC2(CC1)COC(COc1cccnc1)C2 (configuration not stated) | 9.49% |
| CC(C)(C)OC(=O)N1CSC[C@@H]1C(=O)NCc1ccncc1 | 1.17% |
| Clc1ccc(CN(CCN2CCOCC2)Cc2cccnc2)c(Cl)c1 | -4.25% |
| COC(=O)NCC(=O)NCC1(c2c(F)cccc2F)CCCC1 | -3.56% |
| Cc1noc(CN(Cc2ccc3c(c2)OCO3)C2CCCC2)n1 | -5.28% |
| CS(=O)(=O)N1CCCC12CCCN(C(=O)c1ccnnc1)C2 (configuration not stated) | -143% |
| CN(CC1COc2ccccc2O1)C(=O)CCn1cncn1 (configuration not stated) | -7.36% |
| COCC(=O)Nc1ccc(-c2noc([C@@H]3CCCN3CC(C)C)n2)cn1 | 5.82% |
| CC(C)c1ncc2c(n1)CN(CC1CCCCO1)CC2 (configuration not stated) | 8.86% |
